# The source made the active and inactive calls. The rule behind the calls is not given here.
# Columns and labels:
# Schistosoma mansoni [1] = experiment: Antiparasitic activity against Schistosoma mansoni assessed as parasite death at 300 ug/ml; type: functional
# How it was run: (§1)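 Schistosomula (day 21) and adults (day 49) were taken from percutaneously infected Swiss OF1 mice. Compounds were serially diluted in DMSO, with the last step into RPMI containing Tween 80, and worms were exposed across a concentration and time range. Survival was recorded and groups compared by pairwise log-rank tests (α = 1%).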
# Schistosoma mansoni [2] = experiment: Antiparasitic activity against Schistosoma mansoni adult worm assessed as reduction of body contractility and movement at 50 ug/ml within 7 hrs
# Schistosoma mansoni [3] = experiment: Antiparasitic activity against Schistosoma mansoni adult worm assessed as reduction of body contractility and movement at 50 ug/ml; type: functional, organism-based
# How it was run: (§2)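 Brazilian S. mansoni maintained in Swiss OF1 mice. Schistosomula recovered 21 days after percutaneous infection with 400 cercariae, and adults 49 days after 120 cercariae. Final concentration was 5 µg/ml for larvae and 50 µg/ml for adults, in RPMI/Tween 80/DMSO (1,000/0.95/3.8). Survival was followed over time and compared by pairwise log-rank tests (α = 1%).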
# Schistosoma mansoni [4] = experiment: Antiparasitic activity against Schistosoma mansoni adult worm assessed as reduction of body contractility and movement at 50 ug/ml
# Schistosoma mansoni [5] = experiment: Antiparasitic activity against Schistosoma mansoni larva assessed as reduction of body contractility and movement at 5 ug/ml
# Schistosoma mansoni [6] = experiment: Antiparasitic activity against Schistosoma mansoni larva assessed as reduction of body contractility and movement at 5 ug/ml; type: functional, organism-based; how it was run: as §2
# Schistosoma mansoni [7] = experiment: Antiparasitic activity against Schistosoma mansoni larva assessed as reduction of body contractility and movement at 5 ug/ml within 7 hrs; type: functional, organism-based; how it was run: as §2
# Schistosoma mansoni [8] = experiment: Antiparasitic activity against Schistosoma mansoni assessed as parasite death at 5 ug/ml; type: functional; how it was run: as §1
# Schistosoma mansoni [9] = experiment: Antiparasitic activity against Schistosoma mansoni assessed as parasite death at 10 ug/ml; type: functional; how it was run: as §1
# Schistosoma mansoni [10] = experiment: Antiparasitic activity against Schistosoma mansoni assessed as parasite death at 100 ug/ml; type: functional; how it was run: as §1
smiles,measurement,setting,value
C[C@H]1[C@H](OC(=O)CCC(=O)O)O[C@@H]2O[C@@]3(C)CC[C@H]4[C@H](C)CC[C@@H]1[C@@]24OO3 [ARTESUNATE],Activity,Schistosoma mansoni [1],100%
CC1(C)COC2(CCC(N[C@H]3CC[C@H](Nc4ccnc5cc(C(F)(F)F)ccc45)CC3)CC2)OO1 (stereo partly specified),Activity,Schistosoma mansoni [2],Active
same,Activity,Schistosoma mansoni [3],Active
same,Activity,Schistosoma mansoni [4],Active
same,Activity,Schistosoma mansoni [5],Active
same,Activity,Schistosoma mansoni [6],Active
Clc1ccc2c(NCCN3CCC4(CC3)OCC3(CCCC3)OO4)ccnc2c1,Activity,Schistosoma mansoni [2],Active
same,Activity,Schistosoma mansoni [7],Active
same,Activity,Schistosoma mansoni [3],Active
same,Activity,Schistosoma mansoni [4],Active
same,Activity,Schistosoma mansoni [5],Active
same,Activity,Schistosoma mansoni [6],Active
CO[C@H]1O[C@@H]2O[C@@]3(C)CC[C@H]4[C@H](C)CC[C@@H]([C@H]1C)[C@@]24OO3 [ARTEMETHER],Activity,Schistosoma mansoni [1],100%
CC1(C)COC2(CCC(N[C@H]3CC[C@H](Nc4ccnc5cc(Cl)ccc45)CC3)CC2)OO1 (stereo partly specified),Activity,Schistosoma mansoni [2],Active
same,Activity,Schistosoma mansoni [7],Active
same,Activity,Schistosoma mansoni [3],Active
same,Activity,Schistosoma mansoni [4],Active
same,Activity,Schistosoma mansoni [5],Active
same,Activity,Schistosoma mansoni [6],Active
O=C(C1CCCCC1)N1CC(=O)N2CCc3ccccc3C2C1 (stereo unspecified) [PRAZIQUANTEL],Activity,Schistosoma mansoni [8],100%
same,Activity,Schistosoma mansoni [3],Active
same,Activity,Schistosoma mansoni [4],Active
same,Activity,Schistosoma mansoni [9],100%
same,Activity,Schistosoma mansoni [5],Active
same,Activity,Schistosoma mansoni [6],Active
CN(C1CCC2(CC1)OCC(C)(C)OO2)[C@H]1CC[C@H](Nc2ccnc3cc(Cl)ccc23)CC1 (stereo partly specified),Activity,Schistosoma mansoni [2],inactive
same,Activity,Schistosoma mansoni [7],inactive
same,Activity,Schistosoma mansoni [3],Active
same,Activity,Schistosoma mansoni [4],Active
same,Activity,Schistosoma mansoni [5],Active
same,Activity,Schistosoma mansoni [6],Active
Clc1ccc2c(N[C@H]3CC[C@H](NC4CCC5(CC4)OCC4(CCCC4)OO5)CC3)ccnc2c1 (stereo partly specified),Activity,Schistosoma mansoni [2],Active
same,Activity,Schistosoma mansoni [8],100%
same,Activity,Schistosoma mansoni [7],Active
same,Activity,Schistosoma mansoni [3],Active
same,Activity,Schistosoma mansoni [4],Active
same,Activity,Schistosoma mansoni [9],100%
same,Activity,Schistosoma mansoni [5],Active
same,Activity,Schistosoma mansoni [10],100%
same,Activity,Schistosoma mansoni [1],100%
same,Activity,Schistosoma mansoni [6],Active
Clc1ccc2c(NCCN3CCC4(CC3)OCC3(CCCCC3)OO4)ccnc2c1,Activity,Schistosoma mansoni [2],Active
same,Activity,Schistosoma mansoni [3],Active
same,Activity,Schistosoma mansoni [4],Active
same,Activity,Schistosoma mansoni [5],Active
same,Activity,Schistosoma mansoni [6],Active
